Tests used:
[1] = Binding affinity to biotinylated mouse CD22-human IgG1 chimeric protein expressed in mouse J558LST6 cells by flow cytometry; type: cell-based
Outline: (§1)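 IC50 from inhibition of CD22-Fc binding to alpha2,6-sialic acid on ST6GalI-transfected J558L mouse myeloma cells (J558LST6), incubated with CD22-Fc plus varied sialoside concentrations. Detection with Alexa Fluor 647-streptavidin, 30 min on ice, then flow cytometry. % binding = (A−B)/(C−B)×100 using MFI: A, sialoside sample; B, parent J558L; C, untreated J558LST6. IC50 taken as 50% binding inhibition; means of ≥3 independent determinations.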

[2] = target: T1, B-cell receptor CD22 (Homo sapiens, UniProt P20273); assay: Binding affinity to biotinylated human CD22-human IgG1 chimeric protein expressed in mouse J558LST6 cells by flow cytometry; type: cell-based; outline: as §1
T1 sequence (P20273 whole entry): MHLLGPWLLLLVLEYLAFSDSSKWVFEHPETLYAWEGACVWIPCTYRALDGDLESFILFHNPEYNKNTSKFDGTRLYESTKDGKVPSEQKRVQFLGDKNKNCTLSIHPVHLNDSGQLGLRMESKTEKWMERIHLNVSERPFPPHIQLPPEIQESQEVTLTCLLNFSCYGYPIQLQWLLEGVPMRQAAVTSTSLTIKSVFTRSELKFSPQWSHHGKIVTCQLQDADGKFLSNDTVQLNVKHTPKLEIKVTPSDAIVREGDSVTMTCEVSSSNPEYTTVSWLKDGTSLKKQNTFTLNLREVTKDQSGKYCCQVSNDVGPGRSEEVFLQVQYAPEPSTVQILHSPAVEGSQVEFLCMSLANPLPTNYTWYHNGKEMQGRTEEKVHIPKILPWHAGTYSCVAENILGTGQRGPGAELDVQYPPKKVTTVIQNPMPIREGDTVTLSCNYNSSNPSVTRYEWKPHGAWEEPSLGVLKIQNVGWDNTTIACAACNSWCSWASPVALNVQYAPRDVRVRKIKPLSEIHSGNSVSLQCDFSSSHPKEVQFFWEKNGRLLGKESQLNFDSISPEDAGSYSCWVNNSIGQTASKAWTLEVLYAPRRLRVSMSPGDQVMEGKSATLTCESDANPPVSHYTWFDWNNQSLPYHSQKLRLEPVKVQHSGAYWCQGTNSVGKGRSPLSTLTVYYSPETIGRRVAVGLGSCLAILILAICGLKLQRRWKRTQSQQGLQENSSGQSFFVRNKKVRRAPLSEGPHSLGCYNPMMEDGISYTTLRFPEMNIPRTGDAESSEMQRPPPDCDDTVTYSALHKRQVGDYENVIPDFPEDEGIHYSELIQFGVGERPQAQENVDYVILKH

| Structure (SMILES) | IC50 [1] [µM] | IC50 [2] [µM] |
| --- | --- | --- |
| COc1ccc(O[C@@H]2O[C@H](CO[C@]3(C(=O)O)C[C@H](O)[C@@H](NC(=O)CO)[C@H]([C@H](O)[C@H](O)CNCC4CCCCC4)O3)[C@H](O)[C@H](O)[C@H]2O)cc1 | 9.5 | 37.7 |
| COc1ccc(O[C@@H]2O[C@H](CO[C@]3(C(=O)O)C[C@H](O)[C@@H](NC(=O)CO)[C@H]([C@H](O)[C@H](O)CNCc4ccccc4)O3)[C@H](O)[C@H](O)[C@H]2O)cc1 | 25.7 | 123 |
| COc1ccc(O[C@@H]2O[C@H](CO[C@]3(C(=O)O)C[C@H](O)[C@@H](NC(=O)CO)[C@H]([C@H](O)[C@H](O)CNC(=O)Cc4ccc(-c5cccc(O)c5)cc4)O3)[C@H](O)[C@H](O)[C@H]2O)cc1 | 2.9 | 4.3 |
| COc1ccc(O[C@@H]2O[C@H](CO[C@]3(C(=O)O)C[C@H](O)[C@@H](NC(=O)CO)[C@H]([C@H](O)[C@H](O)CNC(=O)CCCc4ccc5ccc6cccc7ccc4c5c67)O3)[C@H](O)[C@H](O)[C@H]2O)cc1 | 66.8 | 21.1 |
| COc1ccc(O[C@@H]2O[C@H](CO[C@]3(C(=O)O)C[C@H](O)[C@@H](NC(=O)CO)[C@H]([C@H](O)[C@H](O)CNCCCCc4ccc(-c5ccccc5)cc4)O3)[C@H](O)[C@H](O)[C@H]2O)cc1 | 4.1 | 6.22 |
| COc1ccc(O[C@@H]2O[C@H](CO[C@]3(C(=O)O)C[C@H](O)[C@@H](NC(=O)CO)[C@H]([C@H](O)[C@H](O)CNCc4cc(OC)cc(OC)c4)O3)[C@H](O)[C@H](O)[C@H]2O)cc1 | 77.5 | 24.8 |
| COc1ccc(O[C@@H]2O[C@H](CO[C@]3(C(=O)O)C[C@H](O)[C@@H](NC(=O)CO)[C@H]([C@H](O)[C@H](O)CNCc4ccc(-c5ccc(C(F)(F)F)cc5)cc4)O3)[C@H](O)[C@H](O)[C@H]2O)cc1 | 48 | 45 |
| COc1ccc(O[C@@H]2O[C@H](CO[C@]3(C(=O)O)C[C@H](O)[C@@H](NC(=O)CO)[C@H]([C@H](O)[C@H](O)CNC(=O)Cc4ccc(-c5ccccc5)cc4)O3)[C@H](O)[C@H](O)[C@H]2O)cc1 | 6.2 | 3.7 |
| CCCCCC(=O)NC[C@@H](O)[C@@H](O)[C@@H]1O[C@@](OC[C@H]2O[C@@H](Oc3ccc(OC)cc3)[C@H](O)[C@@H](O)[C@H]2O)(C(=O)O)C[C@H](O)[C@H]1NC(=O)CO | 88.5 | 40.9 |
| COc1ccc(O[C@@H]2O[C@H](CO[C@]3(C(=O)O)C[C@H](O)[C@@H](NC(=O)CO)[C@H]([C@H](O)[C@H](O)CNCCc4ccc(-c5ccccc5)cc4)O3)[C@H](O)[C@H](O)[C@H]2O)cc1 | 11.2 | 5.48 |
| COc1ccc(O[C@@H]2O[C@H](CO[C@]3(C(=O)O)C[C@H](O)[C@@H](NC(=O)CO)[C@H]([C@H](O)[C@H](O)CNC(=O)c4cc(Cl)ccc4O)O3)[C@H](O)[C@H](O)[C@H]2O)cc1 | 161 | 116 |
| COc1ccc(O[C@@H]2O[C@H](CO[C@]3(C(=O)O)C[C@H](O)[C@@H](NC(=O)CO)[C@H]([C@H](O)[C@H](O)CNCc4ccc(-c5ccc(C)cc5)cc4)O3)[C@H](O)[C@H](O)[C@H]2O)cc1 | 27 | 9.83 |
| COc1ccc(O[C@@H]2O[C@H](CO[C@]3(C(=O)O)C[C@H](O)[C@@H](NC(=O)CO)[C@H]([C@H](O)[C@H](O)CNC(=O)c4ccc5ccccc5c4)O3)[C@H](O)[C@H](O)[C@H]2O)cc1 | 90 | 2.6 |
| COc1ccc(O[C@@H]2O[C@H](CO[C@]3(C(=O)O)C[C@H](O)[C@@H](NC(=O)CO)[C@H]([C@H](O)[C@H](O)CNC(=O)c4ccc(-c5ccc(C(=O)O)cc5)cc4)O3)[C@H](O)[C@H](O)[C@H]2O)cc1 | 23.4 | 73.3 |
| COc1ccc(O[C@@H]2O[C@H](CO[C@]3(C(=O)O)C[C@H](O)[C@@H](NC(=O)CO)[C@H]([C@H](O)[C@H](O)CNC(=O)C4CCCCC4)O3)[C@H](O)[C@H](O)[C@H]2O)cc1 | 65.3 | 16 |
| COc1ccc(O[C@@H]2O[C@H](CO[C@]3(C(=O)O)C[C@H](O)[C@@H](NC(=O)CO)[C@H]([C@H](O)[C@H](O)CNC(=O)CCc4ccc(O)cc4)O3)[C@H](O)[C@H](O)[C@H]2O)cc1 | 139 | 7.65 |

| Structure (SMILES) | IC50 [1] [µM] | IC50 [2] [µM] |
| --- | --- | --- |
| COc1ccc(O[C@@H]2O[C@H](CO[C@]3(C(=O)O)C[C@H](O)[C@@H](NC(=O)CO)[C@H]([C@H](O)[C@H](O)CNCc4ccc(-c5cccc(C(=O)O)c5)cc4)O3)[C@H](O)[C@H](O)[C@H]2O)cc1 | 32.7 | 7.48 |
| COc1ccc(O[C@@H]2O[C@H](CO[C@]3(C(=O)O)C[C@H](O)[C@@H](NC(=O)CO)[C@H]([C@H](O)[C@H](O)CNC(=O)Cc4ccc(-c5ccc(O)cc5)cc4)O3)[C@H](O)[C@H](O)[C@H]2O)cc1 | 1.7 | 0.9 |
| COc1ccc(O[C@@H]2O[C@H](CO[C@]3(C(=O)O)C[C@H](O)[C@@H](NC(=O)CO)[C@H]([C@H](O)[C@H](O)CNC(=O)c4cccnc4)O3)[C@H](O)[C@H](O)[C@H]2O)cc1 | 32.2 | 132 |
| COc1ccc(O[C@@H]2O[C@H](CO[C@]3(C(=O)O)C[C@H](O)[C@@H](NC(=O)CO)[C@H]([C@H](O)[C@H](O)CNC(=O)Cc4ccc5ccccc5c4)O3)[C@H](O)[C@H](O)[C@H]2O)cc1 | 24.7 | 1 |
| COc1ccc(O[C@@H]2O[C@H](CO[C@]3(C(=O)O)C[C@H](O)[C@@H](NC(=O)CO)[C@H]([C@H](O)[C@H](O)CNCc4ccc(-c5ccc(O)cc5)cc4)O3)[C@H](O)[C@H](O)[C@H]2O)cc1 | 6.43 | 0.24 |
| COc1ccc(O[C@@H]2O[C@H](CO[C@]3(C(=O)O)C[C@H](O)[C@@H](NC(=O)CO)[C@H]([C@H](O)[C@H](O)CNC(=O)c4ccccc4O)O3)[C@H](O)[C@H](O)[C@H]2O)cc1 | 138 | 193 |
| COc1ccc(O[C@@H]2O[C@H](CO[C@]3(C(=O)O)C[C@H](O)[C@@H](NC(=O)CO)[C@H]([C@H](O)[C@H](O)CNC(=O)c4ccc(-c5ccccc5)cc4)O3)[C@H](O)[C@H](O)[C@H]2O)cc1 | 52.9 | 1.1 |
| COc1ccc(O[C@@H]2O[C@H](CO[C@]3(C(=O)O)C[C@H](O)[C@@H](NC(=O)CO)[C@H]([C@H](O)[C@H](O)CNCc4ccc(-c5ccc(OC)cc5)cc4)O3)[C@H](O)[C@H](O)[C@H]2O)cc1 | 30 | 1.76 |
| COc1ccc(O[C@@H]2O[C@H](CO[C@]3(C(=O)O)C[C@H](O)[C@@H](NC(=O)CO)[C@H]([C@H](O)[C@H](O)CNCc4ccc(-c5ccc(C(=O)O)cc5)cc4)O3)[C@H](O)[C@H](O)[C@H]2O)cc1 | 10 | 43 |
| COc1ccc(O[C@@H]2O[C@H](CO[C@]3(C(=O)O)C[C@H](O)[C@@H](NC(=O)CO)[C@H]([C@H](O)[C@H](O)CNCc4ccc(-c5cccc(O)c5)cc4)O3)[C@H](O)[C@H](O)[C@H]2O)cc1 | 16.5 | 1.73 |
| COc1ccc(O[C@@H]2O[C@H](CO[C@]3(C(=O)O)C[C@H](O)[C@@H](NC(=O)CO)[C@H]([C@H](O)[C@H](O)CNC(=O)CCc4ccccc4)O3)[C@H](O)[C@H](O)[C@H]2O)cc1 | 168 | 10.4 |
| COc1ccc(O[C@@H]2O[C@H](CO[C@]3(C(=O)O)C[C@H](O)[C@@H](NC(=O)CO)[C@H]([C@H](O)[C@H](O)CNC(=O)c4ccc(-c5cccc(C(=O)O)c5)cc4)O3)[C@H](O)[C@H](O)[C@H]2O)cc1 | 16.6 | 7.13 |
| COc1ccc(O[C@@H]2O[C@H](CO[C@]3(C(=O)O)C[C@H](O)[C@@H](NC(=O)CO)[C@H]([C@H](O)[C@H](O)CNCc4ccc(-c5ccccc5)cc4)O3)[C@H](O)[C@H](O)[C@H]2O)cc1 | 16.3 | 0.47 |
| COc1ccc(O[C@@H]2O[C@H](CO[C@]3(C(=O)O)C[C@H](O)[C@@H](NC(=O)CO)[C@H]([C@H](O)[C@H](O)CNC(=O)c4ccc(-c5ccc(O)cc5)cc4)O3)[C@H](O)[C@H](O)[C@H]2O)cc1 | 8.63 | 0.4 |
| COc1ccc(O[C@@H]2O[C@H](CO[C@]3(C(=O)O)C[C@H](O)[C@@H](NC(=O)CO)[C@H]([C@H](O)[C@H](O)CNC(=O)C(c4ccccc4)c4ccccc4)O3)[C@H](O)[C@H](O)[C@H]2O)cc1 | 63.5 | 8.85 |
| COc1ccc(O[C@@H]2O[C@H](CO[C@]3(C(=O)O)C[C@H](O)[C@@H](NC(=O)CO)[C@H]([C@H](O)[C@H](O)CNCc4ccc(-c5ccccc5O)cc4)O3)[C@H](O)[C@H](O)[C@H]2O)cc1 | 12.5 | 0.23 |
